Publication PMC7704577 (Bioorganic & medicinal chemistry letters, 2020)
Bridge positions count the residues as written; N and C are the ends. Square brackets hold non-standard residues; d marks the D form. Peptide text beside a SMILES is read from it. * marks the point of attachment. NODAGA = O=C(O)CN1CCN(CC(=O)O)CCN(C(CCC(=O)*)C(=O)O)CC1; Nle = CCCC[C@H](N)C(=O)O

Legend:
[1] = molecular target: MC1 receptor (B16/F10 melanoma cells) (Mus musculus, UniProt Q01727); experiment: In vitro competitive receptor binding assay on B16/F10 melanoma cells
Procedure, shortened: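 Competitive displacement on intact B16/F10 cells (0.5×10^5/well, n = 3; assay run in triplicate): 2 h at 25 °C with ~30,000 cpm 125I-(Tyr2)-NDP-MSH plus 10−12 to 10−5 M test peptide in MEM binding medium (25 mM HEPES pH 7.4, 0.2% BSA, 0.3 mM 1,10-phenanthroline). Cells rinsed twice in ice-cold 0.2% BSA/PBS, lysed in 1 N NaOH 5 min, gamma-counted; IC50 by curve fit.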

MC1R = conditions: no reference given; cited from earlier work

MC1 receptor (B16/F10 melanoma cells), sequence (Q01727 whole entry): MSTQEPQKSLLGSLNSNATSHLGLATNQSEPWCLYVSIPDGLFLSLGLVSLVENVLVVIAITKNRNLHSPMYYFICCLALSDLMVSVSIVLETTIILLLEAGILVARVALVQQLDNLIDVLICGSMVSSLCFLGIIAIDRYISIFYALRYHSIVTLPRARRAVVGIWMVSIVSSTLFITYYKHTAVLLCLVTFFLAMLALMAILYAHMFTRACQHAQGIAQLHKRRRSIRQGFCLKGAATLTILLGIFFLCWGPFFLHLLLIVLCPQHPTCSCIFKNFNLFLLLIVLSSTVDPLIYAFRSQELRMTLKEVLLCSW

IC50 [1] [nM]	Compound	MC1R binding affinity (MC1R)
0.87 ± 0.12	CCCC[C@H](NC(=O)CNC(=O)CNC(=O)CCC(C(=O)O)N1CCN(CC(=O)O)CCN(CC(=O)O)CC1)C(=O)N[C@H]1CC(=O)NCCCC[C@@H](C(N)=O)NC(=O)[C@H](Cc2c[nH]c3ccccc23)NC(=O)[C@H](CCCNC(=N)N)NC(=O)[C@@H](Cc2ccccc2)NC(=O)[C@H](Cc2c[nH]cn2)NC1=O (stereo partly drawn) [NODAGA-GGNle-CycMSHhex, 1,4,7-triazacyclononane,1-gluteric acid-4,7-acetic acid-GlyGlyNle-c[Asp-His-DPhe-Arg-Trp-Lys]-CONH2] ({NODAGA}-GG[Nle]DH[dF]RWK-NH2; lactam 4-9)	
	[Nle^4, D-Phe^7]-α-MSH [NDP-MSH]	sub-nanomolar MC1R binding affinity
